Columns and labels:
[1] = Volume of distribution in rat; assay type: ADME, organism-based; conditions: in vivo
[2] = Blood clearance in rat; assay type: ADME, organism-based
[3] = biological target: Sodium-dependent dopamine transporter (Homo sapiens, UniProt Q01959); assay: Displacement of [3H]WIN-35428 from human recombinant DAT expressed in BacMam virus-transduced cells by scintillation proximity assay; assay type: cell-based
[4] = system: Brain; assay: Fraction unbound in rat brain; assay type: ADME, tissue-based
[5] = Half life in rat; assay type: ADME, organism-based; conditions: in vivo
[6] = biological target: Sodium-dependent noradrenaline transporter (Homo sapiens, UniProt P23975); assay: Displacement of [3H]nisoxetine from human recombinant NET expressed in BacMam virus-transduced cells by scintillation proximity assay; assay type: cell-based
Sodium-dependent noradrenaline transporter, sequence (P23975 whole entry): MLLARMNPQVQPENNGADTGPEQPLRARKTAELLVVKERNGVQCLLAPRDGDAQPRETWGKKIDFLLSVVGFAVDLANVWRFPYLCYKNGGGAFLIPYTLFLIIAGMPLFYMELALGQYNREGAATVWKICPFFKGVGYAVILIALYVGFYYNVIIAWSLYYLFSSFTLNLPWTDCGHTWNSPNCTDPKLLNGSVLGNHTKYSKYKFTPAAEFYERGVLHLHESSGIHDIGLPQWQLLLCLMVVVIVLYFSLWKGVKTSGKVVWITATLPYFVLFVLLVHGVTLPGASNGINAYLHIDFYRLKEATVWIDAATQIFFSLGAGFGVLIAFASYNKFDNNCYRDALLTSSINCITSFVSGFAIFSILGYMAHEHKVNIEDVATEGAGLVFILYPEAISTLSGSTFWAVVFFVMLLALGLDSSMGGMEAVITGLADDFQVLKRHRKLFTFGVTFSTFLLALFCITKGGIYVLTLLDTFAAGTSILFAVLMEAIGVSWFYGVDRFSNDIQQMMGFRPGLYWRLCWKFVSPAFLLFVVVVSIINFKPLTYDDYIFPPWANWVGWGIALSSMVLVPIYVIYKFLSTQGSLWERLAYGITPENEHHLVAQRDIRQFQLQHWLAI
In short: (§1)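 BacMam-transduced membranes in SPA format. SERT: 1 mg/mL beads, 6 μg/mL membranes, 3 nM [3H]citalopram. NET: 2 mg/mL beads, 40 μg/mL membranes, 10 nM [3H]nisoxetine. Incubated overnight at room temperature; pKi from pIC50 by Cheng-Prusoff.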

[7] = biological target: Sodium-dependent serotonin transporter (Homo sapiens, UniProt P31645); assay: Displacement of [3H]citalopram from human recombinant SERT expressed in BacMam virus-transduced cells by scintillation proximity assay; assay type: cell-based; in short: as §1
Sodium-dependent serotonin transporter, sequence (P31645 whole entry): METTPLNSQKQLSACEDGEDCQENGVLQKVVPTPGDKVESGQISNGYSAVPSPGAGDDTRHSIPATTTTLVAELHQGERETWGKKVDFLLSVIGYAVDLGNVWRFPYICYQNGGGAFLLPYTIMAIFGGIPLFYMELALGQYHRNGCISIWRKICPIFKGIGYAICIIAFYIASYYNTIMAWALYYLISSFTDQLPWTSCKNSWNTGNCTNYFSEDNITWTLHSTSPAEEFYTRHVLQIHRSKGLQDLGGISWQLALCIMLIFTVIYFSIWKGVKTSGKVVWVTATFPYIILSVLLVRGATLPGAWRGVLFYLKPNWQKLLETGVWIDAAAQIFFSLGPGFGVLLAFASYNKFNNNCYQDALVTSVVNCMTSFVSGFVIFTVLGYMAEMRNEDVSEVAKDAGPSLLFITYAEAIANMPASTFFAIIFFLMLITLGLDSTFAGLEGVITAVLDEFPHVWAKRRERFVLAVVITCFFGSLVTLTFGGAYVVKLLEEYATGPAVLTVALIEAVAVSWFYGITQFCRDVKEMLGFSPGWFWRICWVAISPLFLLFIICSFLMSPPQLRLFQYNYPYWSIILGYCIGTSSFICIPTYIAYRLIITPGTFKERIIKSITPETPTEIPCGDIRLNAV

[8] = Bioavailability in rat; assay type: ADME, organism-based; conditions: in vivo

Sodium-dependent dopamine transporter, sequence (Q01959 whole entry): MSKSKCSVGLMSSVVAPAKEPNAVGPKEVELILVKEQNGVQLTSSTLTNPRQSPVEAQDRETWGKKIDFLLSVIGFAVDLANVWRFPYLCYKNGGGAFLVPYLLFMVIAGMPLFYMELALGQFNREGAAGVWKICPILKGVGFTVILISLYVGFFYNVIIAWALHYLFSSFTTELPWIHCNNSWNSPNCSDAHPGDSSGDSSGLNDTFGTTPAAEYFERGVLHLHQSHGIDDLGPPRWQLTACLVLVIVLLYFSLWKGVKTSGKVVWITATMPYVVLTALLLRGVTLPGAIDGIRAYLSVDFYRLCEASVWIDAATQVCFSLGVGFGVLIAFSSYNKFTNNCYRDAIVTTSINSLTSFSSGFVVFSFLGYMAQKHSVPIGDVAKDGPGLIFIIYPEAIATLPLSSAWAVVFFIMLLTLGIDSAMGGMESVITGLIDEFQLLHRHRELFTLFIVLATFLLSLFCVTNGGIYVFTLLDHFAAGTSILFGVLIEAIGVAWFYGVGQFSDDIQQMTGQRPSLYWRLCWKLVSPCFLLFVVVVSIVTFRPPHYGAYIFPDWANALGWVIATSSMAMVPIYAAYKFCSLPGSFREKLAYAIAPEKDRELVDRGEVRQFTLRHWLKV

## FC(F)(F)COC[C@H]1[C@@H]2CNC[C@@]21c1ccc(Cl)c(Cl)c1
[1]
  Vd: 3.2 L/kg
[2]
  clearance: 42 mL/min/kg
[3]
  Ki: 631 nM
[4]
  Fu: 0.6%
[5]
  half-life: 1.4 h
[6]
  Ki: 347 nM
[7]
  Ki: 56.2 nM
[8]
  bioavailability: 41%
